The results in this text go back to ChEMBL document CHEMBL3297674, “Structure-activity relationships of 2'-modified-4'-selenoarabinofuranosyl-pyrimidines as anticancer agents” (Eur J Med Chem, 2014).

SMILES strings stand for the structures.

The test system of one series is T47D. Put plainly: Cytotoxicity against human T47D cells by SRB assay. It is filed as functional, cell-based. Put shortly: (§1)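 Cytotoxicity measured in human cancer cell lines (colon HCT116, lung A549, stomach SNU638, breast T47D, prostate PC-3, leukemia K562) by sulforhodamine B protein staining.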
Series [1] relates to PC-3. The experiment in a line: Cytotoxicity against human PC3 cells by SRB assay. It is filed as functional, cell-based. Put shortly:
as §1
(In general: The SRB assay estimates cell density from bound dye.)

The nature of series [2]: Cytotoxicity against human SNU638 cells by SRB assay. The format is functional, cell-based. As to conditions: SNU-638. The method in brief:
as §1

In the next series the test system is A549. The experiment in a line: Cytotoxicity against human A549 cells by SRB assay. The format is functional, cell-based. Put shortly: as §1
The test system of the next series is HCT-116. The experiment in a line: Cytotoxicity against human HCT116 cells by SRB assay. The format is functional, cell-based. Put shortly:
as §1

Another series concerns K562. The experiment in a line: Cytotoxicity against human K562 cells by SRB assay. It is filed as functional, cell-based. The method in brief: as §1
Series [3] concerns PC-3. Put plainly: Drug metabolism in human PC3 cells assessed as formation of mono, di, or triphosphate at 50 uM after 24 hrs by HPLC-MS analysis. The format is ADME, cell-based. To be noted: pc-3, 24 h. The method in brief: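 PC-3 cells seeded at 5×10^5 per 100 mm dish, grown 24 h, then exposed to 50 µM compound for 24 h. Cells washed with DPBS and extracted in methanol/chloroform with three liquid N₂ freeze–sonication cycles. Water/chloroform phase split at 22,000 g, 4 °C. Dried upper layer analysed by HILIC (ZIC-pHILIC, 10 mM ammonium carbonate/acetonitrile gradient, 35 °C) with ESI ion-trap MS.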

Turning to `[N-]=[N+]=N[C@@H]1C(n2ccc(=O)[nH]c2=O)[Se][C@H](CO)[C@H]1O` (stereo partly drawn), the IC50 (in the series on T47D; with PC-3 [1]; in series [2]; in the series with A549; in the series with HCT-116; in the series on K562) was greater than 100 µM in each case.
For the compound `[N-]=[N+]=N[C@@H]1C(n2cc(Cl)c(=O)[nH]c2=O)[Se][C@H](CO)[C@H]1O` (stereo partly drawn), the IC50 (in the series on T47D; in the series on PC-3 [1]; in series [2]; with A549; with HCT-116; in the series on K562) was greater than 100 µM in each case.
On to `[N-]=[N+]=N[C@@H]1C(n2cc(I)c(=O)[nH]c2=O)[Se][C@H](CO)[C@H]1O` (stereo partly drawn), for which the IC50 (in the series on T47D; in the series with PC-3 [1]; in series [2]; in the series on A549; with HCT-116; in the series with K562) was greater than 100 µM in each case.
As for `Cc1cn(C2[Se][C@H](CO)[C@@H](O)[C@@H]2F)c(=O)[nH]c1=O` (stereo partly drawn), the IC50 was found to be 65.3 µM with T47D; 88 µM with PC-3 [1]; 77.2 µM in series [2]; 76.4 µM in the series with A549; 85.2 µM in the series with HCT-116; 76.3 µM in the series on K562.
On to `O=c1[nH]c(=O)n(C2[Se][C@H](CO)[C@@H](O)[C@@H]2F)cc1F` (stereo partly drawn), for which the IC50 in the series with T47D turned out to be 51.1 µM; in the series on PC-3 [1], 43.1 µM; in series [2], 50.1 µM; in the series on A549 it was 54.2 µM; in the series on HCT-116, 40.1 µM; with K562 it was 78.5 µM.
In the case of `O=c1[nH]c(=O)n(C2[Se][C@H](CO)[C@@H](O)[C@@H]2F)cc1Br` (stereo partly drawn), the IC50 (in the series on T47D; with PC-3 [1]; in series [2]; in the series on A549; in the series with HCT-116; in the series on K562) was greater than 100 µM each time.
As to `O=c1[nH]c(=O)n(C2[Se][C@H](CO)[C@@H](O)[C@@H]2F)cc1I` (stereo partly drawn), the IC50 (in the series with T47D; with PC-3 [1]; in series [2]; in the series on A549; in the series with HCT-116; in the series on K562) was greater than 100 µM in each case.
For the compound `O=c1ccn(C2[Se][C@H](CO)[C@@H](O)[C@@H]2O)c(=O)[nH]1` (stereo partly drawn), the half-inhibitory concentration (IC50) (in the series with T47D; in the series with PC-3 [1]; in series [2]; in the series with A549; in the series with HCT-116; with K562) was greater than 100 µM each time.
Take `Cc1cn(C2[Se][C@H](CO)[C@@H](O)[C@@H]2O)c(=O)[nH]c1=O` (stereo partly drawn): the half-maximal inhibitory concentration (IC50) (with T47D; in the series with PC-3 [1]; in series [2]; with A549; in the series on HCT-116; in the series with K562) was greater than 100 µM each time.
Take `O=c1[nH]c(=O)n(C2[Se][C@H](CO)[C@@H](O)[C@@H]2O)cc1F` (stereo partly drawn): the IC50 with T47D is 67.4 µM; with PC-3 [1] it was 66.3 µM; in series [2] it was 60.1 µM; in the series with A549 it was 55.2 µM; in the series with HCT-116, 56.8 µM; with K562, greater than 100 µM.
Consider `O=c1[nH]c(=O)n(C2[Se][C@H](CO)[C@@H](O)[C@@H]2O)cc1Cl` (stereo partly drawn), for which the IC50 (in the series with T47D; with PC-3 [1]; in series [2]; in the series on A549; in the series on HCT-116; in the series on K562) was greater than 100 µM each time.
On to `O=c1[nH]c(=O)n(C2[Se][C@H](CO)[C@@H](O)[C@@H]2O)cc1Br` (stereo partly drawn), for which the IC50 (with T47D; with PC-3 [1]; in series [2]; with A549; in the series on HCT-116; with K562) was greater than 100 µM in each case.
Turning to `O=c1[nH]c(=O)n(C2[Se][C@H](CO)[C@@H](O)[C@@H]2O)cc1I` (stereo partly drawn), the IC50 (with T47D; with PC-3 [1]; in series [2]; with A549; with HCT-116; in the series on K562) was greater than 100 µM throughout.
Take `Nc1ccn(C2[Se][C@H](CO)[C@@H](O)[C@@H]2F)c(=O)n1` (stereo partly drawn): the 50% inhibitory concentration (IC50) in the series with T47D came out at 0.79 µM; with PC-3 [1], 0.58 µM; in series [2] it was 0.14 µM; in the series with A549, 0.47 µM; with HCT-116 it was 1.1 µM; in the series on K562, 0.63 µM. The Drug metabolism entry in the series with PC-3 [3] is listed as “metabolite_notdetected”.
For `Nc1ccn(C2[Se][C@H](CO)[C@@H](O)[C@@H]2O)c(=O)n1` (stereo partly drawn), the IC50 was found to be 8.91 µM in the series on T47D; 4.54 µM in the series on PC-3 [1]; 4.72 µM in series [2]; 8.83 µM in the series on A549; 7.13 µM with HCT-116; 86.6 µM in the series with K562.
Take `Cc1cn(C2[Se][C@H](CO)[C@@H](O)[C@@H]2N=[N+]=[N-])c(=O)[nH]c1=O` (single isomer, unassigned; (+)): the 50% inhibitory concentration (IC50) (in the series on T47D; in the series on PC-3 [1]; in series [2]; in the series with A549; in the series with HCT-116; in the series with K562) was greater than 100 µM each time.
On to `[N-]=[N+]=N[C@@H]1C(n2cc(F)c(=O)[nH]c2=O)[Se][C@H](CO)[C@H]1O` (single isomer, unassigned; (+)), for which the half-maximal inhibitory concentration (IC50) (in the series on T47D; in the series with PC-3 [1]; in series [2]; in the series with A549; with HCT-116; in the series on K562) was greater than 100 µM throughout.
Turning to `O=c1[nH]c(=O)n(C2[Se][C@H](CO)[C@@H](O)[C@@H]2F)cc1Cl` (single isomer, unassigned; (+)), the IC50 is 77.1 µM in the series with T47D; greater than 100 µM in the series on PC-3 [1]; 76.3 µM in series [2]; 82.1 µM with A549; 80.2 µM in the series with HCT-116; greater than 100 µM with K562.
Consider `[N-]=[N+]=N[C@@H]1C(n2ccc(N)nc2=O)[Se][C@H](CO)[C@H]1O` (single isomer, unassigned; (+)), for which the IC50 amounted to 78.4 µM in the series with T47D; 75.1 µM with PC-3 [1]; 85.2 µM in series [2]; 80.1 µM with A549; 78.3 µM in the series with HCT-116; 62.3 µM in the series on K562.
On to `[N-]=[N+]=N[C@@H]1C(n2cc(Br)c(=O)[nH]c2=O)[Se][C@H](CO)[C@H]1O` (single isomer, unassigned; (-)), for which the 50% inhibitory concentration (IC50) (in the series on T47D; with PC-3 [1]; in series [2]; in the series with A549; in the series on HCT-116; in the series with K562) was greater than 100 µM throughout.
Consider `O=c1ccn(C2[Se][C@H](CO)[C@@H](O)[C@@H]2F)c(=O)[nH]1` (single isomer, unassigned; (-)), for which the IC50 (with T47D; in the series on PC-3 [1]; in series [2]; in the series on A549; in the series on HCT-116; with K562) was greater than 100 µM throughout.
The compound `Nc1ccn([C@@H]2O[C@H](CO)[C@@H](O)[C@@H]2O)c(=O)n1` [CYTARABINE] displayed an IC50 in series [2] of 0.15 µM.

For orientation: IC50 means the concentration needed to halve the response being measured.
